Experimental data gathered from unrelated publications.
Target: Acetylcholinesterase (ache, Electrophorus electricus, UniProt O42275)
Observed: enzyme activity
Mode: inhibitor
Method: Ellman

SMILES | IC50 [µM]
COc1ccc(-c2nnc(-c3ccc(OCc4cn(Cc5ccc(Cl)cc5)nn4)cc3)o2)cc1 | > 100
CC(C)(C)OC(=O)NC1CCCN(C(=O)/C=C/c2ccc(Cl)cc2)C1 (stereo not shown) | > 50
CCN(CC)C(=O)Oc1ccc(/C=C/C(=O)NC2CCN(Cc3ccccc3)CC2)cc1 | 4.5
COc1ccc(-c2csc(N/N=C(/C=C/c3c(Cl)cccc3Cl)C(=O)O)n2)cc1 | 0.499
Clc1ccc(Cn2cc(COc3ccc(-c4nnc(-c5ccccc5)o4)cc3)nn2)cc1 | > 100
CCN(C)C(=O)Oc1ccc(CCC(=O)N2CCc3ccccc3C2)cc1 | 8.3
COc1cccc(/C=C/C(=O)N2CCCC(NC(=O)OC(C)(C)C)C2)c1 (stereo not shown) | > 50
O=C(O)C(/C=C/c1c(Cl)cccc1Cl)=N\Nc1nc(-c2ccc(Br)cc2)cs1 | 0.655
CCN(C)C(=O)Oc1ccc(CCC(=O)N2CCC(Cc3ccccc3)CC2)cc1OC | 9.1
COc1ccc(-c2nnc(-c3ccc(OCc4cn(Cc5ccc(F)cc5)nn4)cc3)o2)cc1 | > 100
CCN(C)C(=O)Oc1ccc(CCC(=O)N2CCN(Cc3ccccc3)CC2)cc1OC | 12.2
COc1ccc(OC)c(/C=C/C(=O)N2CCCC(NC(=O)OC(C)(C)C)C2)c1 (stereo not shown) | 41.5
CCN(C)C(=O)Oc1ccc(CCC(=O)N2CCC(CCCc3ccccc3)CC2)cc1OC | 15.2
Fc1ccc(Cn2cc(COc3ccc(-c4nnc(-c5ccc(F)cc5)o4)cc3)nn2)cc1 | > 100
COc1ccccc1/C=C/C(=O)N1CCCC(NC(=O)OC(C)(C)C)C1 (stereo not shown) | > 50
CCN(C)C(=O)Oc1ccc(/C=C/C(=O)NC2CCN(Cc3ccccc3)CC2)cc1 | 1.8
COc1ccc(-c2nnc(-c3ccc(OCc4cn(Cc5ccc(C)cc5)nn4)cc3)o2)cc1 | > 100
CCOc1ccc(/C=C/C(=O)N2CCCC(NC(=O)OC(C)(C)C)C2)cc1OC (stereo not shown) | 35.2
Fc1ccc(-c2nnc(-c3ccc(OCc4cn(Cc5ccc(Br)cc5)nn4)cc3)o2)cc1 | > 100
CCN(C)C(=O)Oc1ccc(CCC(=O)N2CCN(Cc3ccccc3)CC2)cc1 | 7.8
O=[N+]([O-])c1ccc(-c2nnc(-c3ccc(OCc4cn(Cc5ccc(Br)cc5)nn4)cc3)o2)cc1 | > 100
CC(C)(C)OC(=O)NC1CCCN(C(=O)C=Cc2ccccc2)C1 (stereo not shown) | 39.4
O=C(O)C(/C=C/c1ccc(Cl)cc1)=N\Nc1nc(-c2ccccc2)cs1 | 0.855
Cc1ccc(/C=C/C(=O)N2CCCC(NC(=O)OC(C)(C)C)C2)cc1 (stereo not shown) | > 50
COc1cc(CCC(=O)N2CCC(Cc3ccccc3)CC2)ccc1OC(=O)N(C)C | 8.6
